Measured values taken from ChEMBL document CHEMBL4145532, “Design and synthesis of new potent N,N-bis(arylalkyl)piperazine derivatives as multidrug resistance (MDR) reversing agents” (Eur J Med Chem, 2018).
pEC50: −log10 of the molar value. Calls of active or inactive are those of the source. No cut-off for these calls is given here.

Assays:
[1] = Half life in human plasma up to 1 uM by LC-MS/MS analysis; format: ADME, cell-free
Outline: (§1)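 Analyte at 1 μM was placed in PBS, pooled human plasma (healthy male volunteers) or Sprague-Dawley male rat plasma. Samples were incubated at 37 °C for 0, 30, 60 and 120 min in triplicate. Internal standard was added, samples were centrifuged, and supernatants were dried and redissolved in 10 mM formic acid water:acetonitrile 80:20. Quantitation was by LC-MS/MS, positive ESI, MRM. Plasma hydrolytic activity was checked with ketoprofen ethyl ester or enalapril.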

[2] = species on record: Homo sapiens; assay: (§2) Inhibition of P-gp in human K562/Dox cells assessed as reduction in Rh-123 efflux by measuring mean fluorescence intensity at 1 uM preincubated for 15 mins followed by Rh-123 addition for 30 mins and subsequent replacement in Rh-123 free medium measured after 60 mins by FACS analysis; format: cell-based
Outline: (§3)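 K562/DOX cells pretreated with modulator (1.0 μM) 15 min before loading with 5.0 μM rhodamine 123 for 30 min at 37 °C, 5% CO2. Washed, then held in Rhd 123-free medium with or without modulator for 30 or 60 min. Cells washed in ice-cold PBS and analysed by flow cytometry (≥20,000 gated events). MFI ratio = median fluorescence of treated/untreated control. Mean ± SE, three independent experiments.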

[3] = species on record: Homo sapiens; assay: Inhibition of P-gp in human K562/Dox cells assessed as potentiation of doxorubicin-induced cytotoxicity by measuring ratio of doxorubicin IC50 to doxorubicin IC50 in presence of test compound at 3 uM after 72 hrs by MTT assay; format: cell-based
Outline: (§4)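 K562/DOX cells were exposed 72 h to doxorubicin (0.0001–100 μM) with or without modulator at 0.1, 1.0 or 3.0 μM, then read by MTT at 570 nm. Reversal fold is doxorubicin IC50 without modulator divided by IC50 with modulator. Quadruplicate cultures, at least three determinations.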

[4] = species on record: Homo sapiens; assay: (§5) Inhibition of P-gp in human K562/Dox cells assessed as reduction in Rh-123 efflux by measuring mean fluorescence intensity at 1 uM preincubated for 15 mins followed by Rh-123 addition for 30 mins and subsequent replacement in Rh-123 free medium measured after 30 mins by FACS analysis; format: cell-based; outline: as §3
[5] = tested on: K562; assay: Induction of Rh-123 accumulation in human K562 cells at 1 uM preincubated for 15 mins followed by Rh-123 addition and measured after 30 mins by FACS analysis; format: functional, cell-based
Outline: (§6)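 Cells (K562/DOX or parental K562) got modulator at 1.0 μM, with 15 min pre-exposure, then were loaded with 5.0 μM rhodamine-123 for 30 min at 37 °C in 5% CO2. After washing, cells sat in Rh-123-free medium with or without modulator for 30 or 60 min efflux. Cells were washed in ice-cold PBS and read by flow cytometry (≥20,000 gated events). MFI ratio is median fluorescence of treated over untreated control.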

[6] = Half life in Sprague-Dawley rat plasma up to 1 uM by LC-MS/MS analysis; format: ADME, cell-free; outline: as §1
[7] = Cytotoxicity against human K562/Dox cells at 0.1 to 3 uM after 72 hrs by MTT assay; format: cell-based
Outline: (§7)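 Compounds were given alone at 0.1, 1.0 and 3.0 μM to parental K562 and to P-gp-overexpressing K562/DOX cells. Exponential-phase cells were seeded at 10^4 cells/well and kept 72 h at 37 °C in 5% CO2. MTT was then added for 3 h, formazan was dissolved in acidified isopropanol, and absorbance was read at 570 nm.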

[8] = tested on: K562; assay: Potentiation of doxorubicin-induced cytotoxicity against human K562 cells at 0.1 to 3 uM after 72 hrs by MTT assay; format: functional, cell-based
Outline: (§8)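 Doxorubicin (0.0001–100 μM) was tested alone or combined with modulator at 0.1, 1.0 or 3.0 μM on K562/DOX or parental K562 cells, seeded at 10^4 cells/well. Plates ran 72 h at 37 °C in 5% CO2, followed by 3 h MTT, acidified isopropanol and A570. Doxorubicin IC50 was taken as mean ± SE of at least three determinations with quadruplicate cultures.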

[9] = species on record: Homo sapiens; assay: Inhibition of P-gp in human K562/Dox cells assessed as increase in Rh-123 accumulation at 1 uM preincubated for 15 mins followed by Rh-123 addition measured after 30 to 60 mins by FACS analysis; format: cell-based; outline: as §6
[10] = tested on: K562; assay: Inhibition of Rh-123 efflux in human K562 cells at 1 uM preincubated for 15 mins followed by Rh-123 addition for 30 mins and subsequent replacement in Rh-123 free medium measured after 30 to 60 mins by FACS analysis; format: functional, cell-based; outline: as §6
[11] = species on record: Homo sapiens; assay: Inhibition of P-gp in human K562/Dox cells assessed as potentiation of doxorubicin-induced cytotoxicity by measuring ratio of doxorubicin IC50 to doxorubicin IC50 in presence of test compound at 0.1 uM after 72 hrs by MTT assay; format: cell-based; outline: as §4
[12] = tested on: K562; assay: Potentiation of doxorubicin-induced cytotoxicity against human K562 cells at 1 uM after 72 hrs by MTT assay; format: functional, cell-based; outline: as §8
[13] = species on record: Homo sapiens; assay: (§9) Inhibition of P-gp in human K562/Dox cells assessed as potentiation of doxorubicin-induced cytotoxicity after 72 hrs by MTT assay; format: cell-based; outline: as §8
[14] = Half life in PBS up to 1 uM by LC-MS/MS analysis; format: physicochemical; outline: as §1
[15] = tested on: K562; assay: Cytotoxicity against human K562 cells at 0.1 to 3 uM after 72 hrs by MTT assay; format: cell-based; details: k562, 72 h; outline: as §7
[16] = species on record: Homo sapiens; assay: Inhibition of P-gp in human K562/Dox cells assessed as potentiation of doxorubicin-induced cytotoxicity by measuring ratio of doxorubicin IC50 to doxorubicin IC50 in presence of test compound at 1 uM after 72 hrs by MTT assay; format: cell-based; outline: as §4
[17] = Cytotoxicity against human K562/Dox cells at 3 uM after 72 hrs by MTT assay relative to control; format: cell-based; outline: as §7
[18] = species on record: Homo sapiens; assay: as §5, with “measuring increase in” for “measuring”, “analysis relative to control” for “analysis”; format: cell-based; outline: as §6
[19] = as §9; format: cell-based; details: K562, 72 h; outline: as §8
[20] = species on record: Homo sapiens; assay: as §2, with “measuring increase in” for “measuring”, “analysis relative to control” for “analysis”; format: cell-based; outline: as §6

CCOC(=O)C(C)c1cccc(C(=O)c2ccccc2)c1 (stereo not drawn)
half-life [1]: 1.83 h

COc1cc(/C=C/CN2CCN(Cc3c4ccccc4cc4ccccc34)CC2)cc(OC)c1OC
Flu intensity [2]: 2.4 | half-life [1]: > 4 h | Ratio IC50 [3]: 22 | Flu intensity [4]: 7.5 | Activity [5]: inactive | half-life [6]: > 4 h | Activity [7]: Non-Toxic | Activity [8]: inactive | P-gp inhibition activity call (increase in Rh-123 accumulation) [9]: Active | inhibition [10]: inactive | Ratio IC50 [11]: 1.7 | Activity [12]: inactive | inhibition [13]: Dose-dependent effect | half-life [14]: > 4 h | Activity [15]: Non-Toxic | Ratio IC50 [16]: 8.8

COc1ccc(C(CCCN2CCN(CCOc3cc(OC)c(OC)c(OC)c3)CC2)c2ccc(OC)cc2)cc1
Flu intensity [2]: 1.4 | half-life [1]: > 4 h | Ratio IC50 [3]: 8.8 | Flu intensity [4]: 5.5 | Activity [5]: inactive | half-life [6]: > 4 h | Activity [7]: Non-Toxic | Activity [8]: inactive | P-gp inhibition activity call (increase in Rh-123 accumulation) [9]: Active | inhibition [10]: inactive | Ratio IC50 [11]: 2.4 | Activity [12]: inactive | inhibition [13]: Dose-dependent effect | half-life [14]: > 4 h | Activity [15]: Non-Toxic | Ratio IC50 [16]: 4.5

COc1ccc(C(CCCN2CCN(Cc3cc(OC)c(OC)c(OC)c3)CC2)c2ccc(OC)cc2)cc1
Flu intensity [2]: 11.1 | Activity [17]: <= 30% | half-life [1]: > 4 h | Ratio IC50 [3]: 73.3 | Flu intensity [4]: 30 | Activity [5]: inactive | half-life [6]: > 4 h | fold change (FC) [18]: 30 | Activity [8]: inactive | P-gp inhibition activity call (increase in Rh-123 accumulation) [9]: Active | inhibition [10]: inactive | Ratio IC50 [11]: 1.2 | Activity [12]: inactive | inhibition [13]: Dose-dependent effect | pEC50 [19]: 5.72 | half-life [14]: > 4 h | fold change (FC) [20]: 10 | Activity [15]: Non-Toxic | Ratio IC50 [16]: 10.5

COc1ccc(C(CCCN2CCN(C/C=C/c3cc(OC)c(OC)c(OC)c3)CC2)c2ccc(OC)cc2)cc1
Flu intensity [2]: 49.9 | half-life [1]: > 4 h | Ratio IC50 [3]: 44 | Flu intensity [4]: 108 | Activity [5]: inactive | half-life [6]: > 4 h | Activity [7]: Non-Toxic | fold change (FC) [18]: 100 | Activity [8]: inactive | P-gp inhibition activity call (increase in Rh-123 accumulation) [9]: Active | inhibition [10]: inactive | Ratio IC50 [11]: 1.9 | Activity [12]: inactive | inhibition [13]: Dose-dependent effect | pEC50 [19]: 5.57 | half-life [14]: > 4 h | fold change (FC) [20]: 50 | Activity [15]: Non-Toxic | Ratio IC50 [16]: 12.9

CCOC(=O)[C@H](CCc1ccccc1)N[C@@H](C)C(=O)N1CCC[C@H]1C(=O)O
half-life [6]: 0.417 h

COc1cc2c(cc1OC)CN(CCc1ccc(NC(=O)c3cc(OC)c(OC)cc3NC(=O)c3cnc4ccccc4c3)cc1)CC2
Ratio IC50 [16]: 31.4
